ASAP1 GAP inh = inhibitors of human ASAP1 ArfGAP activity, primary screen, biochemical, fluorescence polarization; Arf-GAP with SH3 domain, ANK repeat and PH domain-containing protein 1 (Homo sapiens), …; ASAP1-stimulated ARF1 GTP hydrolysis, GDP FP detection; inhibition, % at 16.5 µM; 0.19% of 360,000 active; AID 624377, 2012; in the data active means inhibition above about 25%;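 further: 0% = vehicle with enzyme and substrate and 100% = no enzyme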
LEDGF integ inh = blockers of LEDGF/p75-dependent integrase strand transfer – biochemical, TR-FRET, high throughput, primary screen; HIV-1 integrase (with human LEDGF/p75); TR-FRET IN-LEDGF/p75 DNA integration, Eu/Cy5; inhibition, % at 3.7 µM; 0.64% of 370,000 active; AID 743269, 2014;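 active means inhibition above the screen-wide mean plus 3 SD, cut at about 13% in these data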;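 further: signal is the Cy5 over europium emission ratio at 671 and 618 nm; 0% = plate median of compound wells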
ARFGAP1 inh = inhibitors of rat ARFGAP1 GAP activity, primary screen, biochemical, fluorescence polarization, GDP tracer; inhibition, % at 16.5 µM; ADP-ribosylation factor GTPase-activating protein 1 (Rattus norvegicus), Q62848; Arfgap1-stimulated ARF1 GTP hydrolysis, GDP FP detection; 0.26% of 360,000 active; AID 651572, 2012;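 active means inhibition above a per-plate limit, mean inhibition of low control wells plus 3 SD, cut at about 25% in these data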;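 further: 0% = DMSO wells with enzyme and 100% = wells lacking Arfgap1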
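Repeats: one replicate per compound; assay system: rat Arfgap1 catalytic domain, aa 1-136; times: enzyme reaction 120 min at 25 °C after 20 min preincubation; detection: FP of antibody-bound GDP Alexa 633 tracer, ex 620/em 688 nm; benchmarks: high control wells lacking Arfgap1, low control full reaction with DMSO; reagent: human ARF1(Δ1-17)-GTP substrate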
UHRF1 binding = UHRF1 methylated DNA binding inhibitors, primary screen, counter-screen for MBD2 inhibitor project, biochemical, TR-FRET, human UHRF1, single concentration | E3 ubiquitin-protein ligase UHRF1 (Homo sapiens), Q96T88 | UHRF1 binding to methylated oligo | inhibition, % at 4.4 µM | 0.75% of 370,000 active | AID 687016, 2013; in the data active means inhibition above about 21%;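 further: UHRF1 SRA domain binding a hemimethylated CpG hairpin DNA probe; 0% = median of test compound wells and 100% = reference inhibitor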
Target sequence (Q96T88 whole entry, looked up, the tested form may be a part): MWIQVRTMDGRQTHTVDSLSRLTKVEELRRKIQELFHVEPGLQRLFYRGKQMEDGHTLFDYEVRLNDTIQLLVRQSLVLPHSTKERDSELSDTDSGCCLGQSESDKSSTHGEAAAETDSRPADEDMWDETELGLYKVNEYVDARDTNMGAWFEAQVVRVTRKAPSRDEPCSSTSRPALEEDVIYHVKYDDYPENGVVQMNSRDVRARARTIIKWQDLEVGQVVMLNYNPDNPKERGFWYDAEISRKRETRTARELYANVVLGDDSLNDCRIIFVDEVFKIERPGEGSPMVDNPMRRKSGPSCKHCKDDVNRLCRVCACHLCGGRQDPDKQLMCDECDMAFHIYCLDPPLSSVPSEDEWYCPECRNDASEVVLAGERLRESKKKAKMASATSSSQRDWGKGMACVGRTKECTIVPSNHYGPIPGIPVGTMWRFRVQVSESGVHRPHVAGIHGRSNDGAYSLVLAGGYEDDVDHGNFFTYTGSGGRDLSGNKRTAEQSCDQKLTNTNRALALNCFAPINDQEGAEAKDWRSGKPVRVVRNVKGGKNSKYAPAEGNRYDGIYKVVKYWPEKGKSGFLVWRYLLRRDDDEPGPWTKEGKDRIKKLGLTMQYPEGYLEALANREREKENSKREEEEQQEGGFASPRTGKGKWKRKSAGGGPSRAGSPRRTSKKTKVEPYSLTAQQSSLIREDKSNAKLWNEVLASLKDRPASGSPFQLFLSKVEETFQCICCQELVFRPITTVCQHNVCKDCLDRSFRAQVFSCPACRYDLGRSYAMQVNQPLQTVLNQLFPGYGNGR
TCR-CD3 inh = inhibitors of human TCR-CD3 interaction, primary screen, biochemical, fluorescence, TAMRA-labeled TCR probe; inhibition, % at 9.4 µM; 0.37% of 360,000 active; AID 651800, 2012;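 further: recombinant mutant TCR 2C K166C tagged with TAMRA read by polarization; 0% = receptor in buffer alone and 100% = receptor with positive control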
MBD2 inh = inhibitors of MBD2 binding to methylated DNA, primary screen, biochemical, TR-FRET, DNA-binding domain, human; Methyl-CpG-binding domain protein 2 (Homo sapiens), Q9UBB5; MBD2 binding to methylated oligonucleotide; inhibition, % at 4.4 µM; 0.31% of 370,000 active; AID 686964, 2013; in the data active means inhibition above about 13%
BSA probe FL = compounds interfering with TAMRA-BSA probe, counter-screen for TCR-CD3 interaction inhibitor project, biochemical, fluorescence, TAMRA-labeled BSA. shares compounds with TCR-CD3 inh. TAMRA-labeled BSA probe fluorescence counterscreen. inhibition, % at 9.4 µM. 10% of 1,200 active. AID 652035, 2013; in the data active means inhibition above about 23%;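 further: 0% = buffer low control and 100% = reference high control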
TCR-CD3 conf = TCR-CD3 interaction inhibitors, retest, confirmation, biochemical, fluorescence, TAMRA-labeled TCR probe. shares compounds with TCR-CD3 inh. TAMRA-labeled TCR probe fluorescence binding assay. inhibition, % at 9.4 µM. 48% of 1,200 active. AID 652036, 2013
UHRF1 DNA bind = UHRF1 methylated DNA binding inhibitors, counter-screen for MBD2 inhibitor project, biochemical, TR-FRET, human UHRF1; shares compounds with MBD2 inh; UHRF1 binding to methylated oligonucleotide; inhibition, % at 4.4 µM; 25% of 1,000 active; in the data active means inhibition above about 21%;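 further: UHRF1 SRA domain binding a labeled hemimethylated CpG hairpin DNA; 0% = vehicle only and 100% = reference inhibitor with vehicle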
MBD2 confirm = inhibitors of MBD2 binding to methylated DNA, confirmation, biochemical, TR-FRET, DNA-binding domain, human. shares compounds with MBD2 inh. inhibition, % at 4.4 µM. 26% of 1,000 active. TR-FRET MBD2-DBD binding to methylated oligonucleotide; in the data active means inhibition above about 14%
IN multimer act = HIV-1 IN multimer formation enhancers, counter-screen for LEDGF/p75 integration inhibitor project, biochemical, TR-FRET; shares compounds with LEDGF integ inh; TR-FRET HIV-1 integrase multimerization; activation, % at 7.7 µM; 17% of 2,000 active; AID 1053131, 2014; in the data active means activation above about 8.9%
TR-FRET interf = TR-FRET optical interference artefacts, confirmation, artefact control for LEDGF/p75-dependent integration inhibitor project, biochemical, HIV-1 IN multimerization; shares compounds with LEDGF integ inh; TR-FRET optical interference counterscreen; inhibition, % at 7.7 µM; 2,000 tested, under 10 active;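 active means inhibition above the mean over all tested compounds plus 3 SD, which no compound reached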;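 further: 0% = integrase with antibodies and DMSO and 100% = antibodies without integrase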
LEDGF integ conf = inhibitors of HIV-1 IN-LEDGF/p75 DNA integration, confirmation, biochemical, TR-FRET; shares compounds with LEDGF integ inh; 36% of 2,000 active; AID 1053136, 2014; TR-FRET LEDGF/p75-dependent HIV-1 integration; inhibition, % at 3.7 µM; in the data active means inhibition above about 14%
Active calls of the source: *; . = no result shown; + = active, no number; ! = not confirmed by another sample. An excerpt weighted towards active compounds, which were near 2% of everything screened. Unless noted, no stated cut-off is given here; in the data, active means inhibition above about 19%; inactive means the rest.

SMILES	ASAP1 GAP inh	LEDGF integ inh	ARFGAP1 inh	UHRF1 binding	TCR-CD3 inh	MBD2 inh	BSA probe FL	TCR-CD3 conf	IN multimer act	TR-FRET interf	LEDGF integ conf	others
Cc1ccc(-n2c(SCC(=O)Nc3ccccc3-c3ccccc3)nnc2-c2cccs2)cc1	.	8	.	1	.	1	.	.	.	.	.
O=C(O)CC(CCc1ccccc1)OC1OC(CO)C(O)C(O)C1O (stereo not given)	0	85*	9	15	32*	12	-11	30*	87*	-441	92*
Cc1ccc(S(=O)(=O)N2CCC(C(=O)OCC(=O)NC3(C#N)CCCCC3)CC2)cc1C	-2	-5	6	0	7	-1	.	.	.	.	.
O=C(Nc1ccc(Cl)c(Cl)c1)c1cccc2c1-c1ccccc1C2=O	.	4	.	2	.	2	.	.	.	.	.
Oc1ccc(NCc2cccc(OCc3ccccc3)c2)cc1	-2	16*	-1	-1	26*	-8	-2	2	8.9*	-45	41*
FC(F)(F)C1=Nc2cccc3cccc(c23)N1	-1	79*	8	54*	31*	34*	-7	9	57*	-205	57*	UHRF1 DNA bind=9;MBD2 confirm=2
O=C(NCc1ccccc1)C1C(c2ccccc2)=Nc2ccccc2N1C(=O)c1ccncc1 (stereo not given)	-12	-2	-2	-2	-4	2	.	.	.	.	.
Oc1cccc(CN2CCOCC2)c1O	-13	78*	-11	85*	27*	45*	0	10	11*	-40	35*	UHRF1 DNA bind=6;MBD2 confirm=5
COC(=O)[C@H](C)N(Cc1cn(Cc2ccccc2)nn1)S(=O)(=O)c1ccccc1Br	.	2	.	1	.	-6	.	.	.	.	.
Cc1c(NC(=O)C2CCCN(S(=O)(=O)c3c(C(C)C)cc(C(C)C)cc3C(C)C)C2)c(=O)n(-c2ccccc2)n1C (stereo not given)	.	0	.	-3	.	3	.	.	.	.	.
NC(=O)c1sc2nc3c(c(-c4ccco4)c2c1N)CCC3	-4	43*	-10	47*	19*	15*	4	3	2	-9	7	UHRF1 DNA bind=-5;MBD2 confirm=-5
C/C(=N/NC(=O)c1cc(O)c(O)c(O)c1)c1ccc([N+](=O)[O-])cc1	-4	31*	-14	22*	55*	5	-11	36*	19*	-98	51*
Cc1ccc(N(C)c2nc(N)nc(N)c2N=O)cc1	-13	14*	-1	6	197*	2	+	198*	2	-12	17*
OC[C@@H]1CN(Cc2ccncc2)C[C@H](n2cnc3c(NCc4ccncc4)ncnc32)O1	-8	-5	-10	0	-2	0	.	.	.	.	.
NS(=O)(=O)c1ccc(N/N=C/c2ccc(O)c(O)c2O)c([N+](=O)[O-])c1	1	72*	10	8	59*	-6	-10	74*	33*	-167	85*
CC1CCCN(C(=O)c2nn(C)c3c2CS(=O)(=O)c2ccccc2-3)C1 (stereo not given)	1	5	-10	3	5	4	.	.	.	.	.
C[c-]1[c-](C)[c-](C)[c-](C)[c-]1C.[Fe].c1cc2nccc(N3CCCC3)[c-]2c1 (stereo not given)	0	20*!	11	14	49*	5	2	19*!	0	1	49*
O=c1cc(-c2ccc(O)c(O)c2)oc2cc(O)cc(O)c12	16	42*	3	-9	25*	-6	-17	21*	15*	-78	88*
COc1ccc([C@H]2OC(=O)C[C@H]2C(=O)N2CCN(C(=O)C3CCCO3)CC2)cc1OC (stereo not given in full)	.	0	.	0	.	-5	.	.	.	.	.
Oc1ccc(/C=N/N=C(c2ccccc2)c2ccccc2)c(O)c1O	-7	41*	1	-1	35*	-5	-11	28*	21*	-76	84*
CCOc1cc(N2CCOCC2)c(OCC)cc1NC(C)C(=O)N1CCN(CC)CC1 (stereo not given)	-3	63*	-17	91*	31*	51*	1	2	2	-10	10	UHRF1 DNA bind=1;MBD2 confirm=-3
COc1cc(C(=O)NC2CCCC(C)C2C)ccc1OCC(=O)N1CCOCC1 (stereo not given)	-10	4	11	5	8	1	.	.	.	.	.
NC(=O)c1sc2nc(-c3ccco3)ccc2c1N	10	41*	1	28*	20*	12	-6	2	13*	-64	8
O=C1CCC(=O)c2ccc3c4c(ccc1c24)CC3	0	44*	0	66*	34*	36*	-5	2	-1	4	-1	UHRF1 DNA bind=6;MBD2 confirm=1
